Test [1] in a line: Inhibition of PDE4D7 S129D mutant (unknown origin) preincubated for 5 to 10 mins followed by substrate addition and measured for 10 mins by coupled enzyme based fluorescence analysis. Details: species or system Homo sapiens. A digest of the protocol: (§1)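 Mutationally activated dimeric enzymes: PDE4D7-S129D (PDE4D*) and PDE4B1-S133D (PDE4B*). A real-time coupled enzyme assay measured inhibition instead of a fluorescein-labeled cAMP substrate, because the label prevents UCR2 closure. PDE4B* was used to assess subtype selectivity. The method otherwise followed earlier work.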

The target in test [2] is 3',5'-cyclic-AMP phosphodiesterase 4B (Homo sapiens, UniProt Q07343, S133D). As to the kind of experiment: Inhibition of PDE4B1 S133D mutant (unknown origin) preincubated for 5 to 10 mins followed by substrate addition and measured for 10 mins by coupled enzyme based fluorescence analysis. The method in brief:
as §1

Test [3] can be described thus: Selectivity index, ratio of IC50 for PDE4B1 S133D mutant (unknown origin) to IC50 for PDE4D7 S129D mutant (unknown origin). A digest of the protocol: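 B/D ratio is the IC50 against PDE4B1-S133D (PDE4B*) divided by the IC50 against PDE4D7-S129D (PDE4D*). Both IC50s come from the real-time coupled enzyme assay on the mutationally activated dimeric enzymes.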

The IC50 is the concentration at which inhibition is half-maximal. A higher IC50 goes with lower potency.

Where only a bound is given, the exact number is not on record here.

Sequence of 3',5'-cyclic-AMP phosphodiesterase 4B (Q07343 whole entry S133D): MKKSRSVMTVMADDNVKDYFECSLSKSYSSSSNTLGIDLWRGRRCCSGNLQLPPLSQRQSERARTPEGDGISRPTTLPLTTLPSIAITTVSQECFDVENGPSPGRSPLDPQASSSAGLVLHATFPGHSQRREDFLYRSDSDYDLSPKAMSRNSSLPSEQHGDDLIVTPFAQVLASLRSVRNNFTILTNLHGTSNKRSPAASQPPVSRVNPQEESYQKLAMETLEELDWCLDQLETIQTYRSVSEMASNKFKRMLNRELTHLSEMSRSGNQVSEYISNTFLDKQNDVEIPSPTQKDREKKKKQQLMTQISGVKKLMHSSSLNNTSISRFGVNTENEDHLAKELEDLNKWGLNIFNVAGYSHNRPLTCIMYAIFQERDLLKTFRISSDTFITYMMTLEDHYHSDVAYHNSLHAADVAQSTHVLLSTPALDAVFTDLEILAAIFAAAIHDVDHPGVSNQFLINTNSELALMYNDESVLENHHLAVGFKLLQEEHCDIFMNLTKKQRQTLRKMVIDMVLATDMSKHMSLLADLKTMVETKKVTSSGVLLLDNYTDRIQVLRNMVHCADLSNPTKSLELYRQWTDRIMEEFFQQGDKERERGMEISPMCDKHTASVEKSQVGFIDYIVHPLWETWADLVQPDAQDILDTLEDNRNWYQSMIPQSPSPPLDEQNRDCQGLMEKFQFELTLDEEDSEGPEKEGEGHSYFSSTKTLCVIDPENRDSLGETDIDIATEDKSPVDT

Take `O=[N+]([O-])c1cccc(-c2nc(Cn3ccnc3)ccc2OC(F)F)c1`: the IC50 is 0.3 nM in test [1] and 81 nM in test [2]. Further, the Ratio IC50 in test [3] came to 270.
With `COc1cccc(-c2nc(Cn3cncn3)ccc2OC(F)F)c1`, the 50% inhibitory concentration (IC50) in test [1] was 42 nM; in test [2] it was above 10000 nM.
Take `Fc1ccc(Cc2cn[nH]c2)nc1-c1cccc(Cl)c1`: the IC50 in test [1] is 744 nM; in test [2] it was above 10000 nM.
The matching figures for `COc1ccc(Cc2ccc(CCO)cc2)nc1-c1cccc(OC(F)F)c1`: 4 nM and above 10000 nM.
In the case of `Fc1cccc(-c2nc(Cc3cn[nH]c3)ccc2OC(F)F)c1`, the IC50 in test [1] amounted to 7.6 nM; in test [2], 1070 nM. Also, the Ratio IC50 in test [3] is 141.
As for `Fc1cccc(-c2nc(Cn3ccnc3)ccc2OC(F)F)c1`, in test [1], the midpoint of inhibition, the IC50, lay at 3.7 nM and the logIC50 was 0.57 log(nM). In test [2], this molecule registered a concentration for half-maximal inhibition (IC50) of 198 nM. The Ratio IC50 in test [3] was 54.
On to `FC(F)Oc1cccc(-c2nc(Cn3ccnc3)ccc2OCc2ccccc2)c1`, for which the IC50 in test [1] is 174 nM; in test [2], above 10000 nM.
With `COc1ccc(Nc2cn[nH]c2)nc1-c1cccc(OC(F)F)c1`, the half-inhibitory concentration (IC50) in test [1] came out at 188 nM; in test [2] it was 2500 nM. Besides, in test [3], the Ratio IC50 stood at 13.
For `COc1ccc(Cn2cccn2)nc1-c1cccc(Cl)c1`, the half-inhibitory concentration (IC50) in test [1] worked out at 1150 nM; in test [2], 9170 nM. Also, in test [3], the Ratio IC50 turned out to be 8.
The matching figures for `COc1ccc(Cc2cn[nH]c2)nc1-c1cccc(C(F)(F)F)c1`: 186 nM, 7850 nM and 42.
Regarding `COc1cccc(-c2nc(Cc3ccc(CCO)cc3)ccc2OC(F)F)c1`, the half-inhibitory concentration (IC50) in test [1] is 6.9 nM; in test [2] it was 4000 nM. The Ratio IC50 in test [3] turned out to be 581.
On to `COc1ccc(Cn2cccn2)nc1-c1cccc(F)c1`, for which the results for the IC50 in test [1] and in test [2] were 5530 nM and above 10000 nM, respectively.
The matching figures for `COc1cccc(-c2nc(COc3cn[nH]c3)ccc2OC(F)F)c1`: 372 nM and above 10000 nM.
The matching figures for `COc1ccc(Cn2ncnn2)nc1-c1cccc(OC(F)F)c1`: 21 nM and above 10000 nM.
On the same counts, the results for `COc1ccc(Cn2cncn2)nc1-c1cccc(OC(F)F)c1` are 15 nM and above 10000 nM.
With `COc1ccc(Oc2cn[nH]c2)nc1-c1cccc(OC(F)F)c1`, the IC50 in test [1] is 1550 nM; in test [2], above 10000 nM.
The matching figures for `COc1cccc(-c2nc(Cc3ccc(CCCO)cc3)ccc2OC(F)F)c1`: 24 nM and above 10000 nM.
Take `COc1cccc(-c2nc(Nc3cn[nH]c3)ccc2OC(F)F)c1`: the values for the IC50 in test [1] and in test [2] were 658 nM and above 10000 nM, respectively.
On the same counts, the results for `COc1ccc(Nc2cn[nH]c2)nc1-c1cccc(C(F)(F)F)c1` are 4310 nM and above 10000 nM.
Regarding `COc1cccc(-c2nc(Cn3cnc(C(F)(F)F)n3)ccc2OC(F)F)c1`, the concentration for half-maximal inhibition (IC50) in test [1] was 743 nM; in test [2], above 10000 nM.
On the same counts, the results for `FC(F)Oc1cccc(-c2nc(Cc3cn[nH]c3)ccc2OCc2ccccc2)c1` are 164 nM and above 10000 nM.
The matching figures for `COc1cccc(-c2nc(Oc3cn[nH]c3)ccc2OC(F)F)c1`: 281 nM and above 10000 nM.
The matching figures for `COc1ccc(Cc2ccc(CCCO)cc2)nc1-c1cccc(OC(F)F)c1`: 16 nM and above 10000 nM.
For the molecule `COc1ccc(Cn2cnc(C(F)(F)F)n2)nc1-c1cccc(OC(F)F)c1`, the IC50 in test [1] is 785 nM; in test [2] it was above 10000 nM.
The matching figures for `COc1cccc(-c2nc(Cn3ncnn3)ccc2OC(F)F)c1`: 17 nM and above 10000 nM.
The matching figures for `FC(F)Oc1cccc(-c2nc(Cc3ccncc3)ccc2OCc2ccccc2)c1`: 610 nM and above 7760 nM.
On the same counts, the results for `COc1ccc(Cn2cccn2)nc1-c1cccc(C(F)(F)F)c1` are above 10000 nM and above 10000 nM.
